Experimental findings from ChEMBL document CHEMBL1124108, “Antihypertensive thiadiazoles. 2. Vasodilator activity of some 2-aryl-5-guanidino-1,3,4-thiadiazoles” (1988) are described below.

In assay [1] the test system is Rattus norvegicus. Briefly: Maximum percentage reduction in mean blood pressure in metacorticoid (DOCA) hypertensive rats at a standard oral dose of 100 mg/kg; IA = Inactive;Maximum percentage fall in MABP <10%. In kind it is functional, organism-based. Further details: dose 100 mg/kg. The essentials:
(§1)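 Rats were DOCA hypertensive. For oral dosing, food was withdrawn 18 h before; rats dosed ip were not starved. The vehicle was isotonic saline. Pressure was recorded by transducer under minimal restraint: twice before dosing, then at 1, 2, 3, 5 and 22 h. MABP was taken as diastolic + one-third pulse pressure. The value is the maximum % fall from the mean of the two pretreatment readings, n = 3-5.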

For assay [2], the system named is Rattus norvegicus. Briefly: Maximum percentage reduction in mean blood pressure in metacorticoid (DOCA) hypertensive rats at a standard oral dose of 100 mg/kg. Type of assay: functional. The gist of the method:
as §1

Assay [3] concerns Rattus norvegicus. Description: Maximum percentage reduction in mean arterial blood pressure in metacorticoid (DOCA) hypertensive rats at a standard oral dose of 100 mg/kg. Type of assay: functional. The essentials: as §1
Assay [4] concerns Rattus norvegicus. Briefly: Maximum percentage reduction in mean blood pressure in metacorticoid (DOCA) hypertensive rats at a standard oral dose of 50 mg/kg. In kind it is functional. The essentials: as §1
In assay [5] the test system is Rattus norvegicus. Description: Summation of percentage reductions, compared to pretreatment controls, in MABP of DOCA hypertensive rats at 1,2,3,5,8 hr after the 50 mg/kg oral dose. Type of assay: functional. The essentials:
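DOCA hypertensive rats (n = 5) were dosed orally. MABP (diastolic + one-third pulse pressure) was read before dosing and at 1, 2, 3, 5 and 8 h. The value is the sum of the % reductions from pretreatment control over these five time points.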

Regarding `N=C(N)Nc1nnc(-c2ccccc2O)s1`, the Reduction entry in the assay with Rattus norvegicus [1] was “Not significant”.

`CCC[S+]([O-])c1ccccc1-c1nnc(N=C(N)N)s1.Cl` (configuration not stated): the Reduction in the assay with Rattus norvegicus [2] worked out at 13%.

Take `Cc1ccc(-c2nnc(NC3=NCCN3)s2)c(C)c1.Cl`: in the assay on Rattus norvegicus [3], the Reduction is listed as 24%.

Turning to `Cl.N=C(N)Nc1nnc(-c2ccccc2I)s1`, the values for the Reduction in the assay with Rattus norvegicus [2] and in the assay on Rattus norvegicus [4] were 41% and 28%, respectively.

In the case of `COCCC/N=C(/N)Nc1nnc(-c2ccccc2C)s1.Cl`, the Reduction in the assay on Rattus norvegicus [2] came out at 33%.

`COc1cc(C)c(-c2nnc(N=C(N)N)s2)cc1OC.Cl`: in the assay with Rattus norvegicus [2], the Reduction came out at 24%.

On to `Cc1ccccc1-c1nnc(N(C)C2=NCCN2)s1`, for which the Reduction result with Rattus norvegicus [1] was “Not significant”.

As for `Cc1ccsc1-c1nnc(N=C(N)N)s1.Cl`, in the assay on Rattus norvegicus [2], the Reduction is 14%.

On to `Cl.N=C(N)Nc1nnc(-c2cccc(C(F)(F)F)c2)s1`, for which the Reduction in the assay on Rattus norvegicus [3] is 14%.

`Cc1ccccc1-c1nnc(NC(=N)NCCCO)s1.Cl` showed a Reduction in the assay on Rattus norvegicus [2] of 24%.

Turning to `N=C(N)Nc1nnc(-c2ccc([N+](=O)[O-])cc2)s1`, in the assay with Rattus norvegicus [1], the Reduction entry was “Not significant”.

`Cl.N=C(N)Nc1nnc(-c2ccco2)s1` gave a Reduction in the assay on Rattus norvegicus [2] of 24%.

With `C=CCNC(=N)Nc1nnc(-c2ccccc2C)s1.Cl`, the Reduction in the assay on Rattus norvegicus [3] is on record as 28%.

Regarding `Cl.N=C(N)Nc1nnc(-c2ccc(Cl)c(Cl)c2)s1`, the Reduction in the assay on Rattus norvegicus [2] is 15%.

In the assay with Rattus norvegicus [2], `Cc1ccccc1-c1nnc(NC(=N)N2CCN(C)CC2)s1.Cl` returned a Reduction of 18%.

In the assay with Rattus norvegicus [3], `Cc1ccccc1-c1nnc(NC(=N)NCCN)s1.Cl` came in with a Reduction of 32%.

In turn, `CCC/N=C(/N)Nc1nnc(-c2ccccc2C)s1.Cl` showed a Reduction in the assay with Rattus norvegicus [2] of 32%.

For `Cl.Ic1ccccc1-c1nnc(NC2=NCCN2)s1`, the Reduction in the assay with Rattus norvegicus [3] came out at 33%.

For the molecule `CCc1ccccc1-c1nnc(N=C(N)N)s1`, the Reduction with Rattus norvegicus [2] amounted to 12%.

As for `Cc1ccccc1-c1nnc(NC(=N)NCc2ccccc2)s1.Cl`, the Reduction in the assay with Rattus norvegicus [2] came out at 12%.

`Cc1cc(F)ccc1-c1nnc(N=C(N)N)s1.Cl`: in the assay on Rattus norvegicus [2], the Reduction turned out to be 34%.

For `COCC/N=C(/N)Nc1nnc(-c2ccc(OC)c(OC)c2)s1.Cl`, the Reduction in the assay on Rattus norvegicus [2] was 20%.

Molecule `Cc1cccc(-c2nnc(N=C(N)N)s2)c1C.Cl` registered a Reduction with Rattus norvegicus [2] of 14%.

Turning to `Cc1ccccc1-c1nnc(NC(=N)NCCO)s1.Cl`, the Reduction in the assay on Rattus norvegicus [2] is recorded as 35%.

On to `COCC/N=C(/N)Nc1nnc(-c2ccc(C)cc2C)s1.Cl`, for which, in the assay on Rattus norvegicus [2], the Reduction was found to be 31%.

In the case of `Cc1ccccc1-c1nnc(NC(=N)NCCc2ccccc2)s1.Cl`, in the assay on Rattus norvegicus [3], the Reduction was 29%.

Regarding `C[S+]([O-])c1ccccc1-c1nnc(N=C(N)N)s1.Cl` (configuration not stated), the Reduction in the assay with Rattus norvegicus [2] is 15%.

With `N=C(N)Nc1nnc(C2CCCCC2)s1`, in the assay with Rattus norvegicus [1], the Reduction result is “Not significant”.

As to `Cc1ccccc1-c1nnc(N/C(N)=N\CCCN(C)C)s1.Cl`, in the assay on Rattus norvegicus [3], the Reduction is 20%.

`COc1ccc(-c2nnc(N=C(N)N)s2)cc1OC.Cl`: the Reduction in the assay with Rattus norvegicus [2] was found to be 21%.

Regarding `Cc1ccccc1-c1nnc(NC2=NCCCN2)s1.Cl`, the Reduction with Rattus norvegicus [3] amounted to 13%.

`COCC/N=C(/N)Nc1nnc(-c2ccccc2I)s1.Cl` gave a Reduction in the assay with Rattus norvegicus [2] of 33%.

The molecule `C/N=C(/NC)Nc1nnc(-c2ccccc2C)s1.Cl` returned a Reduction in the assay on Rattus norvegicus [2] of 27%.

Regarding `Cc1ccccc1-c1nnc(NC(=N)NC2CCC2)s1`, the Reduction entry in the assay on Rattus norvegicus [1] is “Not significant”.

Consider `Cc1ccccc1-c1nnc(NC(=N)Nc2ccccc2)s1`, for which the Reduction result with Rattus norvegicus [1] was “Not significant”.

Regarding `CO/N=C(/N)Nc1nnc(-c2ccccc2C)s1.Cl`, the Reduction with Rattus norvegicus [3] is reported as 29%.

For the molecule `Cl.N=C(N)Nc1nnc(-c2cccs2)s1`, the Reduction in the assay on Rattus norvegicus [2] is given as 32%.

As to `C/N=C(/N)Nc1nnc(-c2ccccc2C)s1`, in the assay with Rattus norvegicus [2], the Reduction is recorded as 31%.

With `Cc1ccccc1-c1nnc(N=C2N(C)CCN2C)s1`, the Reduction entry with Rattus norvegicus [1] is “Not significant”.

In turn, `Cl.N=C(N)Nc1nnc(-c2ccccc2N)s1` showed a Reduction in the assay on Rattus norvegicus [2] of 14%.

As to `CCCC/N=C(/NC)Nc1nnc(-c2ccccc2C)s1.Cl`, the Reduction with Rattus norvegicus [2] is 28%.

`CCCCC/N=C(/N)Nc1nnc(-c2ccccc2C)s1.Cl` gave a Reduction in the assay with Rattus norvegicus [2] of 23%.

`Cl.N=C(N)Nc1nnc(-c2ccccn2)s1` returned a Reduction in the assay on Rattus norvegicus [2] of 19%.

Molecule `Cc1ccc(-c2nnc(N=C(N)N)s2)cc1C.Cl` came in with a Reduction in the assay with Rattus norvegicus [2] of 33%.

`Cc1ccccc1-c1nnc(NC2=NCCN2C)s1`: the Reduction result with Rattus norvegicus [1] is “Not significant”.

In the assay with Rattus norvegicus [3], `Cl.N=C(N)Nc1nnc(-c2cccc(Cl)c2)s1` displayed a Reduction of 12%.

Regarding `Cc1ccccc1-c1nnc(NC(=N)N(C)C)s1.Cl`, in the assay on Rattus norvegicus [2], the Reduction is reported as 18%.

As to `COc1cccc(-c2nnc(N=C(N)N)s2)c1`, the Reduction result in the assay on Rattus norvegicus [1] was “Not significant”.

Molecule `Cc1ccccc1-c1nnc(NC(=N)N(C)CC(C)O)s1.Cl` (configuration not stated) had a Reduction with Rattus norvegicus [2] of 21%.

In the case of `N=C(N)Nc1nnc(-c2ccccc2-c2ccccc2)s1`, the Reduction result with Rattus norvegicus [1] was “Not significant”.

In the assay with Rattus norvegicus [3], `Cl.N=C(N)Nc1nnc(-c2ccccc2Cl)s1` came in with a Reduction of 30%.

In turn, `Cc1ccc(F)cc1-c1nnc(N=C(N)N)s1.Cl` gave a Reduction in the assay on Rattus norvegicus [2] of 21%.

Molecule `COc1ccccc1-c1nnc(N=C(N)N)s1.Cl` gave a Reduction in the assay with Rattus norvegicus [2] of 26%.

On to `Cc1ccccc1-c1nnc(NC2=NC(C)(C)CN2)s1.Cl`, for which the Reduction in the assay on Rattus norvegicus [3] is given as 15%.

For `CC(=O)NCC/N=C(/N)Nc1nnc(-c2ccccc2C)s1`, in the assay on Rattus norvegicus [3], the Reduction came out at 21%.

Molecule `Cc1cccc(-c2nnc(N=C(N)N)s2)c1.Cl` had a Reduction in the assay on Rattus norvegicus [2] of 19%.

As for `Cc1ccccc1-c1nnc(Nc2ncc[nH]2)s1.Cl`, the Reduction in the assay with Rattus norvegicus [3] stood at 40%.

`Cl.N=C(N)Nc1nnc(-c2ccccc2F)s1` returned a Reduction with Rattus norvegicus [3] of 31%.

Take `CSc1ccccc1-c1nnc(N=C(N)N)s1.Cl`: the Reduction with Rattus norvegicus [2] is 13%.

For `Cc1ccc(-c2nnc(N=C(N)N)s2)cc1`, the Reduction entry in the assay on Rattus norvegicus [1] is “Not significant”.

`Cl.N=C(N)Nc1nnc(-c2cccc3ccccc23)s1`: the Reduction in the assay on Rattus norvegicus [2] was 20%.

With `Cc1cccc(C)c1-c1nnc(N=C(N)N)s1`, the Reduction result in the assay with Rattus norvegicus [1] was “Not significant”.

Consider `Cl.N=C(N)Nc1nnc(-c2ccc(C(F)(F)F)cc2)s1`, for which the Reduction with Rattus norvegicus [3] is 18%.

In turn, `COc1cccc(OC)c1-c1nnc(N=C(N)N)s1` came in with a Reduction with Rattus norvegicus [2] of 16%.

In the assay on Rattus norvegicus [2], `Cc1ccccc1-c1nnc(NC(=N)NCC2CCCO2)s1.Cl` (configuration not stated) gave a Reduction of 17%.

In the case of `Cc1ccc(-c2nnc(N=C(N)N)s2)c(C)c1`, the Reduction result with Rattus norvegicus [1] is “Not significant”.

As to `Cl.N=C(N)Nc1nnc(-c2cccc(F)c2)s1`, the Reduction in the assay on Rattus norvegicus [3] was found to be 20%.

In the assay with Rattus norvegicus [3], `Cc1ccccc1-c1nnc(N/C(N)=N\C(C)C)s1.Cl` gave a Reduction of 23%.

In the assay with Rattus norvegicus [2], `Cc1cc(C)cc(-c2nnc(N=C(N)N)s2)c1.Cl` had a Reduction of 18%.

In the assay with Rattus norvegicus [3], `CSCC/N=C(/N)Nc1nnc(-c2ccccc2C)s1.Cl` registered a Reduction of 18%.

The molecule `COCC/N=C(/N)Nc1nnc(-c2ccc(F)cc2C)s1.Cl` yielded a Reduction with Rattus norvegicus [2] of 33%.

Consider `Cc1ccc(C)c(-c2nnc(N=C(N)N)s2)c1`, for which, in the assay on Rattus norvegicus [1], the Reduction result was “Not significant”.

Take `Cl.N=C(N)Nc1nnc(-c2ccccc2)s1`: in the assay with Rattus norvegicus [3], the Reduction is reported as 30%.

As for `Cc1ccccc1-c1nnc(NC(=N)N2CCCC2)s1`, in the assay on Rattus norvegicus [1], the Reduction entry is “Not significant”.

Molecule `Cl.N=C(N)Nc1nnc(-c2ccc(F)cc2)s1` gave a Reduction in the assay on Rattus norvegicus [3] of 20%.

In the assay on Rattus norvegicus [3], `Cc1ccccc1-c1nnc(NC(=N)NC(C)(C)C)s1.Cl` gave a Reduction of 18%.

As to `CC(C)(C)c1ccccc1-c1nnc(N=C(N)N)s1`, the Reduction with Rattus norvegicus [2] worked out at 22%.

Regarding `Cc1ccccc1-c1nnc(NC(=N)N2CCOCC2)s1.Cl`, the Reduction in the assay on Rattus norvegicus [2] came to 16%.

`Cl.N=C(N)Nc1nnc(-c2ccccc2[N+](=O)[O-])s1`: the Reduction in the assay on Rattus norvegicus [2] was 17%.

Consider `CCCC/N=C(\NCCCN(C)C)Nc1nnc(-c2ccccc2C)s1`, for which the Reduction result in the assay on Rattus norvegicus [1] was “Not significant”.

As to `CCOCC/N=C(/N)Nc1nnc(-c2ccccc2C)s1.Cl`, the Reduction with Rattus norvegicus [2] is listed as 34%.

`Cl.N=C(N)Nc1nnc(-c2ccccc2C(F)(F)F)s1` registered a Reduction with Rattus norvegicus [3] of 26%.

The molecule `Cc1ccccc1-c1nnc(NC(=N)NC2CCCC2)s1.Cl` yielded a Reduction with Rattus norvegicus [2] of 20%.

Take `CCCOc1ccccc1-c1nnc(N=C(N)N)s1.Cl`: the Reduction in the assay with Rattus norvegicus [2] was determined as 12%.

As for `Cc1ccccc1-c1nnc(NN)s1`, the “Summation MABP” value with Rattus norvegicus [5] turned out to be 206. Further, the Reduction in the assay on Rattus norvegicus [4] amounted to 48%.
